High-throughput results (PubChem BioAssay)
NLRP3 yeast inh: NALP3 inflammasome inhibitors in reconstituted yeast, primary screen, luminescence, uHTS. Yeast reconstituted NLRP3/ASC/caspase-1, beta-gal luminescence, 24 h. AID 2825, 2010. 330,000 compounds, 0.39% hits. inhibition, % at 10 µM;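 active means inhibition of 50% or more; inactive means inhibition below 50%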
NALP1 yeast inh: NALP1 inflammasome inhibitors in reconstituted yeast, colorimetric, S. cerevisiae, triplicate retest | S. cerevisiae NALP1/ASC/caspase-1 growth, X-gal OD620, 72 h | inhibition, % at 10 µM | 280,000 compounds, 0.61% hits; in the data active means inhibition mostly above about 24%, no sharp cut-off; inactive means mostly below about 32%
MC4R barr agon: MC4R agonists recruiting beta-arrestin, primary screen, cell-based, luminescence, agonist arm of biased-ligand search. Melanocortin receptor 4 (Homo sapiens), P32245. U2OS MC4R beta-arrestin complementation; percent of melanotan II response, DMSO zero. activation, % at 8.9 µM. 360,000 compounds, 0.98% hits;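 active means activation above a per-plate cutoff, the mean activation of sample wells on that plate plus 3 SD, cut at about 8% in these data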
MC4R antagonist: MC4R antagonists of cAMP signaling, primary screen, cell-based, TR-FRET, antagonist arm of biased-ligand search. AID 540295, 2011. 360,000 compounds, 0.48% hits. MC4R-expressing cells, MTII-stimulated cAMP, LANCE TR-FRET. inhibition, % at 6.5 µM. Melanocortin receptor 4 (Homo sapiens), P32245;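 active means inhibition above its plate's cutoff, the mean of tested wells on that plate plus 3 SD, cut at about 29% in these data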
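System – human MC4R-expressing U2OS cells · Also added – Melanotan II · Dosing – one concentration, 6.5 µM nominal · Timing – 30-min compound, 1-h challenge, 1-h detection, room temperature · Measured by – Eu-cAMP/anti-cAMP TR-FRET, emission 671 nm · Replicates – singlicate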
Tb MetRS inh: T. brucei MetRS inhibitors, primary screen, biochemical, luminescence; inhibition, % at 11.9 µM; purified T. brucei MetRS, ATP depletion, Kinase-Glo luminescence; 360,000 compounds, 0.4% hits;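 active means inhibition above a per-plate cutoff of the control wells' mean inhibition plus 3 SD, cut at about 5.5% in these data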
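System: purified T. brucei MetRS enzyme / Detection: Kinase-Glo luciferase luminescence reporting remaining unconsumed ATP / Medium: HEPES buffer with MgCl2, KCl, DTT, spermine, BSA, pyrophosphatase / Replication: singlicate, one well per compound / Evaluation: percent inhibition relative to median high and low control wells / Schedule: 2 h aminoacylation at 25 °C after 15 min preincubation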
A1 inh: caspase 3/7 activation in MEF A1-2A-BIM cells, primary screen, A1 inhibitor project, cell-based, luminescence, HTS; 330,000 compounds, 0.066% hits; caspase activation, % (concentration not given with the values); AID 2462, 2010; Caspase-Glo 3/7 luminescence, 3 h; percent of clofoctol response, vehicle zero;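 active means over half of replicate activation scores above 10%, or exactly half above 10 with the replicate mean above 10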
MC4R barr conf: MC4R beta-arrestin agonists, retest, confirmation, cell-based, luminescence, U2OS; 2,400 compounds, 31% hits; U2OS MC4R beta-arrestin recruitment; scaled DMSO 0%, Melanotan II 100%; AID 602192, 2012; shares compounds with MC4R barr agon; activation, % at 8.9 µM;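 active means mean activation across replicates above the hit cutoff set in the earlier primary screen, cut at about 8% in these data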
MOR DOR agonist: agonists of MOR-DOR heterodimerization, counter-screen for MC4R biased agonist project, cell-based, luminescence; shares compounds with MC4R barr agon; activation, % at 9.2 µM; 2,400 compounds, 5.8% hits; AID 602194, 2012; U2OS PathHunter beta-arrestin, beta-gal luminescence; percent of deltorphin B response, DMSO zero;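 active means mean activation across replicates exceeds the hit threshold derived in the earlier primary screen, cut at about 18% in these data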
Large screens that a line does not name were inactive (follow-up assays come after a bar, where shown). Compounds with a hit are over-represented: about 2.5% of the library has one in this group of screens.

CCc1nc2ccc(C(=O)N(CC)CCN(C)C)cn2c1N(C=O)CCC(C)C	none (no result: NLRP3 yeast inh, NALP1 yeast inh, A1 inh)
CCN1C[C@@H]2[C@@H]3C(=O)N(Cc4ccccc4)C(=O)[C@@H]3[C@](C)(C1=O)N2C(=O)c1ccc(C(F)(F)F)cc1	none (no result: NLRP3 yeast inh, NALP1 yeast inh, A1 inh)
O=C1c2ccccc2C(=O)c2c1ccc(O)c2O	none (no result: NLRP3 yeast inh, NALP1 yeast inh, A1 inh)
O=C(Nc1ccc(-c2nnc(-c3ccco3)o2)cc1)C(c1ccccc1)c1ccccc1	MC4R barr agon 22.7 | MC4R barr conf inactive | MOR DOR agonist inactive
COC(=O)c1ccccc1NC(=O)c1cccc(NC(=O)CSCc2ccccc2)c1C	MC4R barr agon 17.8 | MC4R barr conf inactive | MOR DOR agonist inactive
CNC(=O)COC(=O)c1ccccc1C(=O)c1ccc(Cl)c([N+](=O)[O-])c1	none (no result: NLRP3 yeast inh, A1 inh)
CCCCCCCCOc1ccc(C(=O)O)cc1	none (no result: NALP1 yeast inh)
c1cncc(-c2ccc3ncnc(NCc4ccc5c(c4)OCO5)c3c2)c1	none (no result: NALP1 yeast inh)
Cc1ccc(O)c(C(=O)/C=C/c2ccc3c(c2)OCCO3)c1	MC4R barr agon 22 | MC4R barr conf 21 | MOR DOR agonist inactive
Cc1ccc(C2(c3ccccc3)NC(=O)N(CC(=O)N(C)C3CCS(=O)(=O)C3)C2=O)cc1C (stereo not drawn)	none (no result: NALP1 yeast inh)
CN(C(=O)COC(=O)c1cnc(Cl)c(Cl)c1)C1CCS(=O)(=O)C1 (stereo not drawn)	none
CCOC(=O)c1ccc(NC(=O)CSc2nnc(COc3ccccc3)n2C)cc1	MC4R barr agon 11.4 | MC4R barr conf inactive | MOR DOR agonist inactive
O=C(NCC(c1ccco1)N1CCc2ccccc2C1)c1ccc(F)cc1 (stereo not drawn)	none (no result: NALP1 yeast inh)
C=CCC1(C(=O)NCCO)CCN(C(=O)OC(C)(C)C)CC1	none
Cc1cccc(C)c1NC(=O)CSc1n[nH]c(=O)n1C1CC1	none (no result: NALP1 yeast inh)
CC(C)(C)OC(=O)N1CCC(Cc2cc(-c3ccc(Cl)cc3)no2)(C(=O)O)CC1	none
CSc1ccccc1NC(=O)C1(C)CCN1C(=O)CCC1CCCC1 (stereo not drawn)	none (no result: NLRP3 yeast inh, NALP1 yeast inh, A1 inh)
O=C(Nc1ccc2c(c1)Cc1ccccc1-2)c1ccccc1F	MC4R barr agon 11 (no result: NALP1 yeast inh) | MC4R barr conf inactive | MOR DOR agonist inactive
C[C@H](NC(=O)c1nc[nH]c1C(=O)N[C@@H](C)C(=O)OC(C)(C)C)C(=O)OCc1ccccc1	none
CNc1nc(N/N=C/c2cc3c(cc2[N+](=O)[O-])OCO3)nc(Nc2ccccc2)n1	MC4R barr agon 24.5 | MC4R barr conf inactive | MOR DOR agonist inactive
CC1CCCCN1S(=O)(=O)c1ccc(S(=O)(=O)N2CCN(c3ccccc3)CC2)cc1 (stereo not drawn)	MC4R barr agon 9.8 | MC4R barr conf 15 | MOR DOR agonist inactive
Cc1nc(NC(=O)c2cccc(-c3cc4ccccc4oc3=O)c2)ccc1Br	MC4R barr agon 24 | MC4R barr conf 17 | MOR DOR agonist inactive
Cc1ccc(CNC(=O)c2ccc(N3CCC4(CC3)CC(c3ccccc3)=NO4)c(NC(=O)c3ccco3)c2)cc1	none
Cn1cccc1/C=N\NC(=O)Cc1ccc(Br)c2ccccc12	MC4R barr agon 17.4 | MC4R barr conf inactive | MOR DOR agonist inactive
C=CCOn1c(C)c(C(C)=O)c2c3nonc3ccc21	none
Cc1ccc(OCCn2c(C)c(/C=N/n3cnnc3)c3ccccc32)cc1	MC4R barr agon 16.4 | MC4R barr conf inactive | MOR DOR agonist inactive
CC1CCC(C(C)C)C(OC(=O)C[n+]2cc(-c3ccc(Cl)cc3)n3c2CCCCC3)C1 (stereo not drawn)	MC4R barr agon 34.2 | MC4R barr conf 24.6 | MOR DOR agonist inactive
